Source: PubChem
A selection: hits, their analogues and other compounds. The true share with any hit is near 3.2%.
DENV2 CPE rescue: DENV2-induced cell death inhibition | AID 651640 | DENV2-infected cells, cytopathic effect rescue, plate reader | 1.7% of 350,000 active | CPE inhibition, % at 9.99 µM; in the data active means CPE inhibition above about 20%, passing the limit was not always enough; inconclusive means no clear call, values can overlap the other calls; tested in BHK-21 cells;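 further: 0% = median of neutral control wells and 100% = median of positive control wells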
Cneo AK release: Cryptococcus neoformans lysis via adenylate kinase release; C. neoformans lysis, adenylate kinase release luminescence, 4 h; normalised: neutral wells 0, clomiphene wells 100; lysis activity, % at 15 µM; 0.2% of 360,000 active; AID 651654;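 active means mean lysis activity across replicates of at least 80%, whatever share of replicates individually reach that level; inactive means mean lysis activity below 80%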
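Material – log-phase Cryptococcus neoformans yeast cells · Input – 5 × 10^6 yeast cells/mL · Medium – fresh YPD growth medium · Doses – single compound concentration per well · Timing – static 4 h at 37 °C with compound, 1 h detection · Detection – adenylate kinase release luminescence · Read-out – signal increase indicating cell lysis · Control set – Clomiphene as positive lysis control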
PfHsp90 set2: inhibits growth of yeast expressing Plasmodium falciparum Hsp90; S. cerevisiae expressing PfHsp90, BacTiter-Glo ATP, 48 h; yeast lacking PDR1 and PDR3 efflux regulators; inhibition, % at 9.4 µM; 0.32% of 310,000 active; AID 504621;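 active means every replicate shows inhibition above about 80%, whatever the replicate mean, limit read from the data; inconclusive means mean inhibition reaches the set limit but some replicate falls short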;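 further: 0% = DMSO neutral controls and 100% = 20 µM radicicol positive controls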
S100A4 MyoIIA: blocks human S100A4 binding to myosin IIA peptide; AID 652163; S100A4/TAMRA-MyoIIA peptide fluorescence polarization; P26447; 0.14% of 360,000 active; inhibition, % at 10.7 µM;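 active means mean inhibition of at least 70% across replicates, with every replicate also reaching that level; inconclusive means mean inhibition reaches 70% but some replicates fall short; inactive means mean inhibition below 70%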
Target sequence (P26447 whole entry, looked up): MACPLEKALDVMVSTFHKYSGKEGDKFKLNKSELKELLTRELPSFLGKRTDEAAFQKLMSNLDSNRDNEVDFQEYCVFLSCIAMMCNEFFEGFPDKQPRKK
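System – human S100A4 monomer protein, biochemical binding assay · Buffer or medium – Calcium-containing HEPES buffer, pH 7.2 · Timing – 5 min between mix addition and reading · Also added – TAMRA-labelled myosin IIA heavy-chain peptide probe, 5 nM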
Ecoli rRNA inh: selective bacterial rRNA inhibition in E. coli; GFP signal change (wild-type ribosome), % (concentration not given with the values); AID 720706; E. coli WT GFP vs humanized-ribosome RFP mutants, fluorescence, 24 h; stronger effect = lower value; DMSO median 0, no signal -100; 1.6% of 350,000 active;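 active means significant combined selectivity score with lowered wild-type GFP, culture density cut under 30%, mutant RFP and density less affected; inactive means any of these conditions unmet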
MLL AF4-AF9 inh: MLL-AF4/AF9 protein interaction inhibition; 0.47% of 350,000 active; AID 651704; AlphaScreen, biotin-AF4 peptide binding to FLAG-AF9; P42568; inhibition, % at 10 µM;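 active means every replicate reaching a set inhibition limit, whatever the replicate mean, cut at about 25% in these data; inconclusive means mean inhibition reaches that limit but some replicates miss it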;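 further: 0% = plate neutral control median and 100% = total signal loss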
Target sequence (P42568 whole entry, looked up): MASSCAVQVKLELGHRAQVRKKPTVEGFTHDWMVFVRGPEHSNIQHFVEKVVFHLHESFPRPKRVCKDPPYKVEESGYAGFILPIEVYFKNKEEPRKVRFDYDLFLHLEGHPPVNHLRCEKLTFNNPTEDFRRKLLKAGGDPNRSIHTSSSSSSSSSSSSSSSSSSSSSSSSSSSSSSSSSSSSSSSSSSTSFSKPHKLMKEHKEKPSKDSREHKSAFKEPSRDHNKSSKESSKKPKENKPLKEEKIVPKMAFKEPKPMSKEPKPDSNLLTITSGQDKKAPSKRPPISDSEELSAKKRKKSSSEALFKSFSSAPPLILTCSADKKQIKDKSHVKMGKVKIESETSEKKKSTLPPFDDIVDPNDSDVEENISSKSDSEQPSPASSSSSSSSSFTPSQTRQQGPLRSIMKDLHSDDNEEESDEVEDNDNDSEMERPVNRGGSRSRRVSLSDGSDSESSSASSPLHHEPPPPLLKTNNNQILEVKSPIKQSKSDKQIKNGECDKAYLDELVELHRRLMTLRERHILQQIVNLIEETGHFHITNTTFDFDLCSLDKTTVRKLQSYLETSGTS
* hit, by the source's call; ? = inconclusive; . = not tested or not shown; ! = repeats disagree.

SMILES | DENV2 CPE rescue | Cneo AK release | PfHsp90 set2 | S100A4 MyoIIA | Ecoli rRNA inh | MLL AF4-AF9 inh
N#Cc1ccc(-c2ccc([C@@H]3[C@@H]4CN(Cc5cocn5)C[C@H]3N4)cc2)cc1 | 99* | . | . | . | -1 | .
C[C@H]1CN([C@@H](C)CO)C(=O)Cc2cc(N(C)C)ccc2O[C@@H]1CN(C)Cc1ccc(Oc2ccccc2)cc1 | 11 | -7 | . | -1 | -4 | 26*
COc1ccc(S(=O)(=O)N(C)C[C@@H]2Oc3ccc(NC(=O)Nc4ccccc4)cc3C(=O)N([C@@H](C)CO)C[C@H]2C)cc1 | 35* | -4 | . | 1 | -5 | -1
CCC(=O)N1CC2(C1)CN(C(=O)CN1CCOCC1)[C@H](CO)c1[nH]c3cc(OC)ccc3c12 | 30* | . | . | . | 4 | -7
COC(=O)C[C@H]1CC[C@@H](NS(=O)(=O)c2ccccc2F)[C@@H](CO)O1 | -3 | -10 | . | 1 | 1 | 0
C=CCN1C(=O)[C@@]2(O[C@@H](CCn3cc([C@H](O)c4ccccc4)nn3)[C@H]([Si](C)(C)c3ccc(OC)cc3)[C@H]2C)c2cc(N3CCOC3=O)ccc21 | 42* | -2 | . | -2 | . | 0
COc1ccc2c3c([nH]c2c1)[C@H](CO)N(C(C)=O)CC31CCN(C(=O)Nc2c(C)noc2C)CC1 | -2 | . | . | -8 | 0 | -11
C[C@H](NC(=O)C[C@@H]1C=C[C@H](NC(=O)C2CCC2)[C@H](CO)O1)c1ccccc1 | -6 | -3 | . | -76 | 1 | 0
C[C@@H]1CCCCO[C@H](CN(C)S(=O)(=O)c2ccc(Cl)cc2)[C@H](C)CN([C@@H](C)CO)C(=O)c2cc(NC(=O)Nc3ccc4c(c3)OCO4)ccc2O1 | 34* | -11 | . | -13 | 4 | 1
CCCN(C)C[C@H]1OCCCC[C@H](C)Oc2ccc(NS(=O)(=O)c3ccc(F)cc3)cc2C(=O)N([C@@H](C)CO)C[C@H]1C | -5 | -1 | . | 0 | 1 | -4
CN1CCN(CCOc2ccc(-c3ccccc3)cc2)CC1 | 49* | 1 | 1 | 5 | 4 | 3
COc1cccc(-c2ccc3c(c2)[C@@H]2[C@@H](CCN2C(=O)C2CC2)[C@@H](CO)N3)c1 | -4 | . | . | 4 | -1 | 8
C[C@@H]1CN([C@H](C)CO)C(=O)c2cccc(NC(=O)Nc3ccccc3)c2O[C@H]1CN(C)S(=O)(=O)c1ccc(Cl)cc1 | 10 | 1 | . | -2 | 0 | 0
CO[C@H]1CN(C)C(=O)c2cc(NC(=O)Nc3c(C)noc3C)ccc2OC[C@H](C)N(CCC(F)(F)F)C[C@@H]1C | . | 46 | . | 3 | -5 | 5
Cc1ccc2c(c1)-n1c(nc3ccc(C)cc3c1=O)C(Cc1ccc(O)cc1)NC2=O (configuration not stated) | 33* | . | . | 0 | -5 | 3
C[C@H]1CN([C@@H](C)CO)C(=O)c2cc(NC(=O)C3CC3)ccc2O[C@H]1CN(C)CC1CCCCC1 | 1 | -1 | . | -2 | 4 | -6
CCOc1ccc(OCCn2c(=S)[nH]c3c(N)ncnc32)cc1 | -4 | 2 | 15 | -9 | -31* | -11
O=C(CSc1nc2scc(-c3ccccc3)c2c(=O)[nH]1)NC1CCCCC1 | 4 | . | . | -4 | 13 | 0
C=CCC(NC(=O)c1ccc(C#N)cc1)C(=O)NCCC (configuration not stated) | 49* | -9 | -10 | 9 | 4 | -1
C[C@H](CO)N1C[C@H](C)[C@H](CN(C)Cc2ccncc2)Oc2cc(C3=CCCC3)ccc2S1(=O)=O | 36* | -1 | . | -15 | -6 | -1
CC(C)CN(Cc1c(O)ccc2ccccc12)CC(C)C | 1 | . | -8 | -28 | -22 | 2
O=C(c1cccc(F)c1)N1CC[C@@H]2[C@@H](CO)Nc3ccc(-c4ccccc4)cc3[C@@H]21 | -14 | . | . | -3 | -11 | 31*
CCOc1ccc(C(=O)Nc2ccc(CN3CCOCC3)cc2)cc1Br | 37* | -3 | 12 | -3 | 7 | 5
O=C(Cc1cccc(NC(=O)C2CCCN(C(=O)C3CCCC3)C2)c1)Nc1cccc(C(=O)N2CCOCC2)c1 (configuration not stated) | 3 | 1 | -8 | 3 | -3 | -1
S=C1NCCN1CC1CCN(CCCC2CCCC2)CC1 | 72* | -1 | -3 | 2 | 7 | 3
SMILES | DENV2 CPE rescue | Cneo AK release | PfHsp90 set2 | S100A4 MyoIIA | Ecoli rRNA inh | MLL AF4-AF9 inh
C/C=C/c1ccc2c(c1)O[C@@H](CN(C)Cc1ccccn1)[C@H](C)CN([C@@H](C)CO)S2(=O)=O | -4 | 3 | . | -3 | -7 | 4
COc1cccc(S(=O)(=O)Nc2ccc3c(c2)C(=O)N(C)C[C@H](OC)[C@H](C)CN(Cc2ccccc2F)[C@@H](C)CO3)c1 | -7 | 1 | . | 3 | -18*! | 5
COc1ccc(CN2CC3(CCN(C(=O)C4CCC4)CC3)c3c(n(C)c4cc(OC)ccc34)[C@@H]2CO)cc1 | . | . | . | . | 0 | .
O=C(C#Cc1ccccc1)c1ccc([N+](=O)[O-])cc1 | . | 4 | 101* | . | . | .
O=C(C1CC1)N1CC[C@H]2[C@H](CO)Nc3ccc(Br)cc3[C@H]21 | 27* | 3 | . | -4 | 4 | -4
COCC(=O)N(C)C[C@H]1Oc2ncc(-c3ccc(C#N)cc3)cc2C(=O)N([C@H](C)CO)C[C@H]1C | 1 | -5 | . | 1 | 0 | -5
CN(C)C(=O)c1cccc(-c2ccccc2[C@@H]2[C@H](C#N)N(C(=O)C3CCCCC3)[C@H]2CO)c1 | 73* | . | . | 5 | 2 | 0
C[C@H](CO)N1C[C@H](C)[C@@H](CN(C)Cc2cccnc2)Oc2cc(-c3ccccc3F)ccc2S1(=O)=O | 46* | -2 | . | . | -42 | .
O=C(CCCC(=O)c1ccccc1)Nc1ccc(F)cc1 | 3 | 1 | -3 | -2 | 5 | -5
CCCNC(=O)N1CC2(C1)[C@H](c1ccccc1)[C@H](CO)N2C(=O)CC1CC1 | 23* | . | . | -4 | 1 | -2
O=C(CN1CCOCC1)NCC[C@H]1CC[C@@H](NC(=O)Nc2ccc(Cl)cc2)[C@H](CO)O1 | 0 | -7 | . | -1 | -1 | 0
CC(C)(C)[S@@](=O)N1Cc2cc(C(=O)NCc3ccc4c(c3)OCO4)nc(-c3cccc(-c4cccnc4)c3)c2[C@H]1CCO | -1 | 37 | . | -10 | -10 | 6
COC(=O)[C@@H]1[C@@H](CO)[C@@H]2Cn3c(cccc3=O)[C@@H]2N1C(=O)C1CCCC1 | ? | . | . | 5 | 3 | -3
Cc1ccccc1S(=O)(=O)Cc1ccc(C(=O)NC(C)c2ccc3c(c2)OCCO3)o1 (configuration not stated) | 0 | 1 | -8 | 0 | 2 | -4
